The list is not random: actives were taken first. Their share in the collection is about 3%.
S1P3 ag: S1P3 (human) receptor agonism | S1P3 NFAT-BLA reporter cells, FRET ratio; relative to 1 µM S1P, basal subtracted | 60,000 compounds, 0.1% hits | Q99500 | activation, % at 4.5 µM | AID 373;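 active = activation above the screen-wide mean plus 3 SD, cut at about 4.5% in these data, passing the limit was not always enough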
Target sequence (Q99500 whole entry, looked up): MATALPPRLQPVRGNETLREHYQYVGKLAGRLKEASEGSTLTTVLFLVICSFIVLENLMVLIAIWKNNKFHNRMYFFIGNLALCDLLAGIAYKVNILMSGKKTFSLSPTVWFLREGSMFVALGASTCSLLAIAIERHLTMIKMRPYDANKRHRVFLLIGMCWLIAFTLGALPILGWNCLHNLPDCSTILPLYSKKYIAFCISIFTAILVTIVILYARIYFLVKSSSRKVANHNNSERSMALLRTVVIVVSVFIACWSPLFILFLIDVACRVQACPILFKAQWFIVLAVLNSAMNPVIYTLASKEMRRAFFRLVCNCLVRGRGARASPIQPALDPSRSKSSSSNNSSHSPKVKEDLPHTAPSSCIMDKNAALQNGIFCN
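Benchmarks: high control 1 µM S1P / System: stable CHO line with human S1P3, Gα16, NFAT-BLA reporter / Dosing: single compound concentration, 4.5 µM final / Timing: 4 h compound at 37 °C, 2 h substrate at RT / Measured by: FRET β-lactamase substrate fluorescence, excitation 405 nm, 460/535 nm emission ratio, background-subtracted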
S1P1 ag-PAM: activates or potentiates agonism at human S1P1 receptor | 56,000 compounds, 0.57% hits | AID 449 | S1P1 CRE-bla cells, forskolin, beta-lactamase FRET, potentiator mode; S1P1 agonist co-added at EC20, 2 nM; 100% = saturating reference agonist, 0% = basal | activation, % at 9.5 µM | P21453;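 active = activation above a cutoff set at the mean activation of all tested compounds plus 3 SD, cut at about 54% in these data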;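 also: forskolin at 4 µM as EC80 and the EC20 agonist is SEW2871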
5HT1a ag: agonists of human 5-HT1a serotonin receptor | CHO 5-HT1a Ga15 NFAT-bla reporter, FRET ratio; 0% basal, 100% maximal reference agonist | activation, % at 10 µM | P08908 | 65,000 compounds, 0.56% hits;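 active = activation above the screen-wide mean activation plus 3 SD, cut at about 19% in these data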
HTR1E agonist: activates the human 5-HT1E serotonin receptor | 65,000 compounds, 0.69% hits | CHO 5-HT1E Ga15 NFAT-bla reporter, FRET; 0% DMSO wells, 100% control agonist wells | P28566 | activation, % at 6 µM | AID 574;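 active = activation above a set limit, the screen-wide mean activation plus 3 SD, cut at about 8.5% in these data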
5HT1E antag: blocks the human 5-HT1E serotonin receptor. 65,000 compounds, 0.99% hits. inhibition, % at 6 µM. CHO 5-HT1E Ga15 NFAT-bla reporter, FRET, antagonist;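 active = inhibition above a set limit, the mean inhibition across every tested compound plus 3 SD, cut at about 29% in these data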;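 also: signal is the 460 over 535 nm emission ratio of beta-lactamase substrate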
5-HT1A blocker: antagonists of human 5-HT1a serotonin receptor; P08908; CHO 5-HT1a Ga15 NFAT-bla reporter, antagonist mode; inhibition, % at 10 µM; 62,000 compounds, 0.68% hits;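 active = inhibition above the mean of all tested compounds plus 3 SD, cut at about 43% in these data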;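 also: receptor stimulated by 5-CT agonist at 100 nM near EC80; beta-lactamase reporter measured by ratiometric fluorescence of a cleavable substrate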
Large screens that a line does not name were inactive.

CCN(CC)C(=O)CSc1ccccc1N	5HT1a ag 19.9 (no result: S1P1 ag-PAM)
CCOC(=O)c1ccc2nc(NC(=O)c3ccco3)sc2c1	S1P1 ag-PAM 63
COc1ccc2c(-c3ccccc3)cc3nnnn3c2c1	5HT1E antag 30
Nc1nc2ccc(Oc3ccccc3)cc2s1	none
CN(C)/C=C1\C(=O)c2ccc(N(C)C)nc2CC1c1ccccc1 (configuration not stated)	5HT1a ag 99, HTR1E agonist 25
COC(=O)c1ccc2[nH]c(C)c(CN3CCCC3)c(=O)c2c1	none (no result: S1P3 ag, S1P1 ag-PAM)
CC1=C(C(=O)OCc2ccc3c(c2)OCO3)C(c2ccc(F)cc2)NC(=O)N1 (configuration not stated)	S1P1 ag-PAM 94, 5HT1E antag 29
N#Cc1cc2c(=O)n3ccccc3nc2n(CCN2CCOCC2)c1=O	HTR1E agonist 28
Cc1sc2nc(C3CC3)nc(N3CCN(S(=O)(=O)c4ccc(F)cc4)CC3)c2c1C	none
CC(=O)NCCOc1nc(N(C)C)nc(N2CCOCC2)n1	5HT1a ag 26
CC1(C)CC(=O)C(C=Nc2ccc3c(c2)OCO3)=C(O)C1	5HT1E antag 31.0
CC(C)(C)OC(=O)NCCc1nnc(S(=O)(=O)Cc2ccc(Cl)cc2Cl)o1	5-HT1A blocker 69
CCOC(=O)c1c(SC)nc(SC)c2c1CCC2	none (no result: 5-HT1A blocker)
COc1ccccc1NC(=O)N1CCN(c2cc(-c3ccccc3)nc3ncnn23)CC1	none
Cc1nnc(Sc2nc(Sc3nnc(C)s3)nc(N3CCN(C)CC3)n2)s1	5HT1E antag 68, 5-HT1A blocker 78
c1cc(Nc2ncnc3sccc23)cc(-c2nnc3n2CCCCC3)c1	5HT1E antag 29.8
CC(=O)NCc1cn2c(C)csc2n1	none
CCn1c(C(=O)Nc2ccsc2C(=O)OC)cc2sc(Cl)cc21	none
CCOC(=O)COc1cccc2c(=O)n(CC(=O)NCc3ccc4c(c3)OCO4)ccc12	5HT1E antag 47.2
Cc1cccc(N=c2oc3cc(O)ccc3cc2C(N)=O)c1	5HT1a ag 63.6, HTR1E agonist 24.1
Cc1noc(C)c1COC(=O)C1(c2cccc(F)c2)CCCC1	none
COC(=O)c1sccc1NC(=O)c1cc2c(s1)CCCC2	5HT1a ag 30.0
CCCCOc1ncnc2c1[nH]c1ccc(F)cc12	S1P1 ag-PAM 116
COc1cc(OC)c(OC)cc1CNC1CCCCCC1	5HT1a ag 33
Cc1ccc(OC(=O)c2cccc(C(=O)Oc3ccc(C)cn3)n2)nc1	none
Cn1cc(C(=O)NCCc2ccccc2)c(=O)c2cc(S(=O)(=O)N3CCOCC3)ccc21	HTR1E agonist 77
COc1ccccc1NC(=O)c1cc2ccc(O)cc2o/c1=N\O	none
COC(=O)c1ccc(-n2nnnc2SCC(=O)Nc2cc(OC)ccc2OC)cc1	none
O=c1c2ccccc2nc2n1CC/C2=C/N1CCN(c2cccc(C(F)(F)F)c2)CC1	HTR1E agonist 39.3
COc1cc(OC)cc(C(=O)Nc2ccc(-n3cnnn3)c(C)c2)c1	HTR1E agonist 36.3
CC(C)NCC(O)COc1cccc2[nH]ccc12 (configuration not stated)	HTR1E agonist 8.7 (no result: 5-HT1A blocker)
CCOC(=O)c1c(NC(=O)CSc2n[nH]c(-c3ccco3)n2)sc(C)c1C	5HT1E antag 44
CC(NC(=O)Nc1nnc(C(F)(F)F)s1)(C(F)(F)F)C(F)(F)F	S1P1 ag-PAM 80, 5HT1E antag 54 (no result: 5-HT1A blocker)
Cc1cnc(C(=O)Nc2cccc(-c3nnc4n3CCCCC4)c2)cn1	none
CCOc1ccc(C(C)=O)cc1N1C(=O)C2C3C=CC(O3)C2C1=O (configuration not stated)	5HT1E antag 39, 5-HT1A blocker 60
COCCOC(=O)c1c(C)nc(SCC(=O)Nc2ccc(OC)cc2)c(C#N)c1-c1ccco1	5HT1E antag 34.0 (no result: 5-HT1A blocker)
Cc1csc2nc(CNC(=O)c3ccco3)cn12	HTR1E agonist 11
O=C(CSc1nnc2ccccn12)Nc1ccccc1C(=O)NC1CC1	none
COc1ccc2sc(C)nc2c1NC(C)=O	none
O=C(CSc1ncnc2nc[nH]c12)N1CCN(c2ccc(Cl)cc2)CC1	none
Cc1cccc(N2CCN(C(=O)Cc3c(C(=O)O)[nH]c4ccc(Cl)cc34)CC2)c1C	HTR1E agonist 60
CCOC(=O)C1CCCN(S(=O)(=O)c2ccc(OC)c3ccccc23)C1 (configuration not stated)	none (no result: S1P1 ag-PAM)
O=C(C1CCCN(S(=O)(=O)c2cccc3cccnc23)C1)N1CCN(c2ccccc2F)CC1 (configuration not stated)	none
O=S(=O)(NCc1cn2ccsc2n1)c1cccs1	none
COc1ccc(CNC(=O)c2cc3c(C)nc4ccccc4c3o2)c(OC)c1	S1P1 ag-PAM 94
N#CC1=C(SCc2ccccc2)NC(=O)CC1c1ccco1 (configuration not stated)	none
Cc1cccc(N2CCN(C(=O)C3CCCN(S(=O)(=O)c4cccc5cccnc45)C3)CC2)c1C (configuration not stated)	HTR1E agonist 18
O=C(O)C1CCCN(S(=O)(=O)c2ccc(Cl)s2)C1 (configuration not stated)	none
CCc1nn(C(C)C(=O)Nc2cccc(C)c2C)c(=O)c2cc3occc3n12 (configuration not stated)	none
O=C(NC1CCC(NC(=O)C2CCCO2)CC1)C1CCCO1 (configuration not stated)	none
N#Cc1ccccc1Cn1c(=O)n(Cc2ccc(C(=O)NCc3ccco3)cc2)c(=O)c2ccccc21	none
O=C(CSc1nc2ccccc2s1)Nc1ncccn1	none
CCCn1c(NC(=O)c2ccccc2)nc2ccccc21	none
Cc1ccccc1Nc1nc(N)nc(CSc2nnc3sc4ccccc4n23)n1	none
c1ccc(-n2c(SCc3nc(-c4cccs4)no3)nnc2-c2ccco2)cc1	none (no result: S1P1 ag-PAM)
CSCC[C@H](NC(=O)NCc1ccccc1F)C(=O)O	none
C=CCn1c(=O)c2ccccc2n2c(SC(C)C(=O)Nc3nc(-c4ccccc4)cs3)nnc12 (configuration not stated)	5HT1E antag 38
CC1(C)CC(=O)C(C=NCc2ccc3c(c2)OCO3)=C(O)C1	none
COc1cc2c(cc1OC)CN(C(=O)Cc1ccc(OC)c(S(=O)(=O)N3CCOCC3)c1)CC2	HTR1E agonist 24.9
Cc1ccc2c(c1)nnn2C1CCN(CC(=O)Nc2ccc3c(c2)OCCO3)CC1	none
Cc1ccc2c(c1)c1c(n2CC(O)Cn2c(C)nc3ccccc32)C(=O)CCC1 (configuration not stated)	5HT1a ag 73
COc1ccc(-c2nc(CS(=O)CC(=O)NCc3ccco3)c(C)o2)cc1OC (configuration not stated)	5HT1E antag 29.2
